Reference: publication PMC4805780 (International Journal for Parasitology: Drugs and Drug …, 2016)
“Also recorded” adds a separate entry of the source. Where two headings read alike, the source gives them in different places.

Key:
[1] = system: MonoMac6 cells; experiment: WST-1 cytotoxicity assay in mammalian cells; type: cell-based, human; settings: read-out: cytotoxic IC50; mammalian monocytic cells, 48 h
Summary of the method: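 MonoMac6 cells seeded at 10⁴/well in phenol-red-free RPMI-1640 with 10% FCS, 2.05 mM L-glutamine, nonessential amino acids, OPI supplement and 1% penicillin-streptomycin. Test compound at rising concentrations in triplicate, with DMSO-only controls; 48 h, 37 °C, 5% CO2. WST-1 added, 1 h at 37 °C. Supernatant transferred and formazan read as absorbance at 420 nm.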

[2] = target: T1, HcPMT1 + HcPMT2 combination (Haemonchus contortus, UniProt A0A2Z1FIB9+U5HK48); experiment: Methyltransferase HT activity kit assay, HcPMT1 + HcPMT2 combination; type: biochemical; settings: for IC50: read-out: HcPMT1 + HcPMT2 Activity inhibition IC50, 11 μg/ml each enzyme, 95 μM SAM, 160 μM phosphoethanolamine
T1 sequence (A0A2Z1FIB9 1-349): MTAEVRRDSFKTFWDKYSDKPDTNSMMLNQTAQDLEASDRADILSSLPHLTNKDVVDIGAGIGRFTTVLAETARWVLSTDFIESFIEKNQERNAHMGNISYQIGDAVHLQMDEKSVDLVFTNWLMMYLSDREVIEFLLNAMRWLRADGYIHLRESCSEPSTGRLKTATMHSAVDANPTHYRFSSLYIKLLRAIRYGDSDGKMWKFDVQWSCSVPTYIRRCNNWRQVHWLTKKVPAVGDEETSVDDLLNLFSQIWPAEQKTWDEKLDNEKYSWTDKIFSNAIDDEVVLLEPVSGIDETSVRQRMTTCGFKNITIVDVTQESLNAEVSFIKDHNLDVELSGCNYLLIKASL
T1 sequence (U5HK48 3-433): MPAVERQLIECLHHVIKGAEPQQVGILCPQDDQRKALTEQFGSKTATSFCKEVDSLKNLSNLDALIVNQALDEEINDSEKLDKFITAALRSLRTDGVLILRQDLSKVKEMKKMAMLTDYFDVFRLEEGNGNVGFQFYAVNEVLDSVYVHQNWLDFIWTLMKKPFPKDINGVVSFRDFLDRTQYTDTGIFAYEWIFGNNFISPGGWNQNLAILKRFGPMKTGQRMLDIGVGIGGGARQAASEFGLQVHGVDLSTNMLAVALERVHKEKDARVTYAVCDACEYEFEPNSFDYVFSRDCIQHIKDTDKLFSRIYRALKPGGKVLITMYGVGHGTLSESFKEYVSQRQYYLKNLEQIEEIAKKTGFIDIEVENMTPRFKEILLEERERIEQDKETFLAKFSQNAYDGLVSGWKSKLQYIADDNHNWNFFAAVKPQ
Summary of the method: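 His-tagged recombinant HcPMT1 and HcPMT2 from E. coli BL21-CodonPlus-DE3-RIL, Ni-affinity purified, dialysed in 5 mM Hepes-KOH pH 7.8 with 0.5 mM DTT. Fluorescent SAM-dependent methyltransferase kit, 11 µg/ml each enzyme, 95 µM SAM, 160 µM phosphoethanolamine. Rising test compound from DMSO stock; DMSO-only reactions as uninhibited. Triplicate, 24 °C, 45 min shaking, then kit positive-control mix 10 min. Isopropanol stop; fluorescence 380ex/520em. % inhibition against uninhibited mean RFU; IC50 by nonlinear regression.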

[3] = system: H. contortus third-stage (L3) larvae; experiment: Anthelmintic effect on motility of third-stage larvae in culture; set-up: species or system Haemonchus contortus; settings: for anthelmintic effect against larvae: data not shown
Summary of the method: (§1)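 Adult females freshly taken from goat abomasum, or L3 larvae Baermann-extracted from 10-day, 21 °C faecal cultures; both PCR-confirmed as H. contortus. 100 worms per dish, in triplicate, in 20 ml RPMI-1640 with 2% glucose and antibiotics, pH 6.8. Rising test-compound concentrations, with DMSO and untreated controls; 37 °C, 5% CO2, 36 h. Worms light-stimulated 5 min at 37 °C. 50 scored per dish as very motile, sluggish or immotile. IC50 from % non-motile by nonlinear regression.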

[4] = target: T2, HcPMT1 (Haemonchus contortus, UniProt A0A2Z1FIB9); experiment: Methyltransferase HT activity kit assay, HcPMT1 as sole enzyme; type: biochemical
T2 sequence (A0A2Z1FIB9 1-349): T1 sequence (A0A2Z1FIB9 1-349)

[5] = system: adult H. contortus female worms; experiment: Anthelmintic effect on motility of adult female worms in culture; set-up: species or system Haemonchus contortus; settings: for anthelmintic effect against adult worms: all concentrations up to a maximum of 80 μM
Summary of the method: as §1

[6] = system: P. falciparum PMT; settings: previous studies ref Bobenchik et al., 2013; cited from earlier work
[7] = system: P. falciparum; settings: ref Bobenchik et al., 2013; cited from earlier work
[8] = all concentrations up to a maximum of 80 μM

Hydrazinecarbothioamide, N,N-dipropyl- 2-(2-pyridinemethylene)-, (N,N,S)-copper(II) chloride complex, (SP-4-3)- [NSC-641296]
IC50 [1]: 29 ± 2.1 µM
concentration with highest inhibitory effect on HcPMT1 and HcPMT2 activity [2]: 8 µM
IC50 [2]: 5.1 ± 1.8 µM
concentration from which significant decrease in very motile larvae was observed ([3]; 36 h, P < 0.05): 4 µM
cytotoxic IC50 relative to anthelmintic IC50 against larvae ([3]; MonoMac6 IC50 vs larvae IC50): 2 fold
percentage of sluggishly motile larvae relative to very motile ([3]; above 4 μM, 36 h): at least 2.7 fold
percentage of immotile worms relative to very motile worms ([3]; at 22 μM, larvae, 36 h): 4 fold
percentage of sluggishly motile worms relative to very motile ([3]; from 14 μM and above, larvae, 36 h): at least 3 fold
IC50 ([4]; read-out: HcPMT1 Activity inhibition IC50, HcPMT1 alone, 95 μM SAM, 160 μM phosphoethanolamine): 8.3 ± 1.1 µM
cytotoxic IC50 relative to anthelmintic IC50 against adult worms ([5]; MonoMac6 IC50 vs adult worm IC50): 4 fold
percentage of immotile worms relative to motile worms ([5]; at 8 μM and above, adult worms, 36 h): at least 2 fold
change in number of motile adult worms ([5]; at 8 μM, 36 h): decrease by half

S=C(CSc1ccccc1)Nc1cccc2ccccc12 [NSC-158011, N-naphthalen-1-yl-2-phenylsulfanylethanethioamid]
inhibitory effect against catalytic activity of P. falciparum PMT [6]: significant inhibitory effect
inhibition at 15 µM ([2]; read-out: maximum inhibition of combined activity of HcPMT1 and HcPMT2): 12%
anthelmintic effect against larvae [3, 8]: did not show any anthelmintic effect
inhibitory effect against the activity of HcPMT1 as the sole enzyme [4]: did not have any significant inhibitory effect; also recorded: had no inhibitory effect
anthelmintic effect against adult worms ([5]; data not shown): did not show any anthelmintic effect
antiparasitic activity against P. falciparum [7]: significant antiparasitic activity

CC(=NNC(=[Se])N1CC2CCC(CC2)C1)c1ccccn1 [NSC-323241, 3-Azabicyclo[3.2.2]nonane-3-carboselenoic acid, [1-(2-pyridinyl)ethylidene]hydrazide]
inhibitory effect against catalytic activity of P. falciparum PMT [6]: significant inhibitory effect
inhibition at 12 µM ([2]; read-out: maximum inhibition rate of combined activity of HcPMT1 and HcPMT2): 21%
anthelmintic effect against larvae [3, 8]: did not show any anthelmintic effect
inhibitory effect against the activity of HcPMT1 as the sole enzyme [4]: did not have any significant inhibitory effect; also recorded: had no inhibitory effect
anthelmintic effect against adult worms ([5]; data not shown): did not show any anthelmintic effect
antiparasitic activity against P. falciparum [7]: significant antiparasitic activity

O=C1C=C(NCCc2cc(Br)c(O)c(Br)c2)C(=O)c2ncccc21 [NSC-668394, 5,8-Quinolinedione, 7-[[2-(3,5-dibromo-4-hydroxyphenyl)ethyl]amino]-]
concentration with highest inhibitory effect on HcPMT1 and HcPMT2 activity [2]: 5 µM
IC50 [2]: 2.8 ± 0.6 µM
anthelmintic effect against larvae ([3]; up to 60 μM): did not show any anthelmintic activity
IC50 [4]: 5.9 ± 0.9 µM
anthelmintic effect against adult H. contortus ([5]; up to 60 μM, data not shown): did not show any anthelmintic activity
